The results in this text go back to ChEMBL document CHEMBL1143879, “Identification of novel series of human CCR1 antagonists” (Bioorg Med Chem Lett, 2008).

Bounds are passed on as bounds.

Test [1] deals with T1, C-C chemokine receptor type 1 (Homo sapiens, UniProt P32246).
T1 sequence (P32246 whole entry): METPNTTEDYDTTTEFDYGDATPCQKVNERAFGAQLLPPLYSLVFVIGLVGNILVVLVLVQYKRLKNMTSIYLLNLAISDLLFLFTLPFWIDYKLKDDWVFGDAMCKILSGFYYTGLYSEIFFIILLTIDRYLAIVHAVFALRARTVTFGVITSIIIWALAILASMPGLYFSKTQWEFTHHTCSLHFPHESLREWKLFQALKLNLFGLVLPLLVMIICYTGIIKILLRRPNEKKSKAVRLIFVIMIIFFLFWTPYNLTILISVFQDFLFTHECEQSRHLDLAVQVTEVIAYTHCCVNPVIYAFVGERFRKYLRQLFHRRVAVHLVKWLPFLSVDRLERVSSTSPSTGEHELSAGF
The experiment in a line: Displacement of [125I]MIP1-alpha from human CCR1 receptor expressed in THP1 cells. It is filed as cell-based, THP-1. A digest of the protocol:
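THP-1 cells expressing CCR1, washed in PBS, at 5 × 10⁶/ml with compound or vehicle and 50 pM human [¹²⁵I]MIP-1α. Binding buffer: 50 mM Hepes pH 7.4, 5 mM MgCl₂, 1 mM CaCl₂, 0.5% BSA. Incubated 90 min at room temperature, then filtered on PEI-coated glass fibre and washed with buffer plus 0.5 M NaCl. Bound counts by scintillation. IC50, mean of triplicates in one experiment.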

Test [2] addresses T1, C-C chemokine receptor type 1. The experiment in a line: Antagonist activity at human CCR1 receptor expressed in THP1 cells assessed as human MIP-1-alpha-stimulated intracellular calcium level by FLIPR assay. It is filed as functional, cell-based, THP-1. An outline of the steps:
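THP-1 cells in RPMI-1640 at 2 × 10⁶/ml, mixed 1:1 with calcium dye buffer, loaded 30 min at 37 °C with 2.5 mM probenecid. Cells spun down, resuspended in RPMI-1640 with 0.1% BSA and plated at 1.5 × 10⁵/well with or without compound. Stimulated with 5 nM human MIP-1α; intracellular Ca²⁺ change read by FLIPR. IC50, mean of at least two independent experiments.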

Take `O=S(=O)(c1ccccc1Br)N1CCC[C@H](N2CCC(O)(c3ccc(Cl)cc3)CC2)C1`: the IC50 is 460 nM in test [1] and 1300 nM in test [2]. In the same order, the values of `COc1ccc(C2(O)CCN(C3CCN(S(=O)(=O)c4ccccc4Cl)CC3)CC2)cc1` are > 10000 nM and > 10000 nM. The matching figures for `O=S(=O)(NCCCN1CCC(O)(c2ccc(Cl)cc2)CC1)c1ccc(F)cc1`: 910 nM and 210 nM. Turning to `O=S(=O)(c1c(F)cc(F)cc1Br)N1CCC(N2CCC(O)(c3ccc(Cl)cc3)CC2)CC1`, the IC50 in test [1] came to 1120 nM; in test [2] it was 330 nM.

In the case of `Cc1cccc(Cl)c1S(=O)(=O)N1CCC[C@H](N2CCC(O)(c3ccc(Cl)cc3)CC2)C1`, the results for the IC50 in test [1] and in test [2] were 430 nM and 480 nM, respectively. On to `O=S(=O)(c1ccccc1Cl)N1CCC(N2CCC(O)(c3ccc(Oc4ccccc4)cc3)CC2)CC1`, for which the half-maximal inhibitory concentration (IC50) in test [1] and in test [2] was > 10000 nM each time. Take `Cc1ccccc1S(=O)(=O)NCCCN1CCC(O)(c2ccc(Cl)cc2)CC1`: the IC50 worked out at 150 nM in test [1] and 30 nM in test [2]. The matching figures for `O=S(=O)(c1ccccc1Cl)N1CCC(N2CCC(O)(c3ccc(F)cc3)CC2)CC1`: 1170 nM and 1250 nM. In the same order, the values of `O=S(=O)(c1ccccc1Cl)N1CCC[C@H](N2CCC(O)(c3ccc(Cl)cc3)CC2)C1` are 1900 nM and 2040 nM.

For `CC1(N2CCC(O)(c3ccc(Cl)cc3)CC2)CCN(S(=O)(=O)c2cccs2)CC1`, the IC50 in test [1] was > 10000 nM; in test [2], 7330 nM. The matching figures for `O=S(=O)(NCCCN1CCC(O)(c2ccc(Cl)cc2)CC1)c1ccsc1`: 570 nM and 385 nM. The matching figures for `O=S(=O)(NCCCN1CCC(O)(c2ccc(Cl)cc2)CC1)c1ccc(F)cc1Cl`: 360 nM and 100 nM. For the molecule `O=S(=O)(NCCCN1CCC(O)(c2ccc(Cl)cc2)CC1)c1ccccc1`, the IC50 in test [1] came to 300 nM; in test [2], 90 nM. Take `O=S(=O)(c1ccccc1Cl)N1CCC(N2CCC(O)(c3cccc(Cl)c3)CC2)CC1`: the IC50 in test [1] was 7000 nM; in test [2], 6210 nM. The matching figures for `O=S(=O)(c1cccs1)N1CCC(N2CCC(O)(c3ccc(Cl)cc3)CC2)CC1`: 970 nM and 1020 nM.

On to `O=S(=O)(c1ccccc1Cl)N1CCC(N2CCC(O)(c3ccc(Cl)c(F)c3)CC2)CC1`, for which the IC50 in test [1] was found to be 430 nM; in test [2] it was 610 nM. On to `O=S(=O)(c1ccccc1Cl)N1CCC(N2CCC(O)(c3cc(F)c(F)c(F)c3)CC2)CC1`, for which the results for the IC50 in test [1] and in test [2] were 1330 nM and 2550 nM, respectively. In the same order, the values of `O=S(=O)(NCCCN1CCC(O)(c2ccc(Cl)cc2)CC1)c1ccc(OC(F)(F)F)cc1` are 9000 nM and 3650 nM. The matching figures for `O=S(=O)(c1ccccc1Cl)N1CCC(N2CCC(O)(c3ccc(-c4ccccc4)cc3)CC2)CC1`: > 10000 nM and > 10000 nM. In the same order, the values of `O=S(=O)(NCCCN1CCC(O)(c2ccc(Cl)cc2)CC1)c1cc(Cl)cc(Cl)c1` are 780 nM and 1340 nM. Take `O=S(=O)(c1ccccc1Cl)N1CCC(N2CCC(O)(c3ccc(Cl)c(Cl)c3)CC2)CC1`: the IC50 came out at 890 nM in test [1] and 180 nM in test [2]. In the same order, the values of `O=S(=O)(NCCCN1CCC(O)(c2ccc(Cl)cc2)CC1)c1cc(Cl)ccc1Cl` are 540 nM and 280 nM. The matching figures for `O=S(=O)(NCCCN1CCC(O)(c2ccc(Cl)cc2)CC1)c1ccc(Cl)cc1Cl`: 410 nM and 360 nM. The matching figures for `O=S(=O)(c1ccccc1Cl)N1CCC[C@@H](N2CCC(O)(c3ccc(Cl)cc3)CC2)C1`: 1980 nM and 1290 nM. As to `O=S(=O)(c1ccccc1Cl)N1CCC(N2CCC(O)(c3ccc(F)c(Cl)c3)CC2)CC1`, the IC50 amounted to 510 nM in test [1] and 590 nM in test [2]. Regarding `O=S(=O)(NCCCN1CCC(O)(c2ccc(Cl)cc2)CC1)c1ccc(Cl)cc1`, the results for the IC50 in test [1] and in test [2] were 800 nM and 370 nM, respectively.

Consider `CC1(N2CCC(O)(c3ccc(Cl)cc3)CC2)CCN(S(=O)(=O)c2c(Cl)cccc2Cl)CC1`, for which the IC50 was determined as 4200 nM in test [1] and 4650 nM in test [2].

With `O=S(=O)(c1c(Cl)cccc1Cl)N1CCC(N2CCC(O)(c3ccc(Cl)cc3)CC2)CC1`, the IC50 in test [1] and in test [2] was 420 nM in each case. Take `O=S(=O)(NCCCN1CCC(O)(c2ccc(Cl)cc2)CC1)c1ccc(-c2ccccc2)cc1`: the IC50 in test [1] and in test [2] was > 30000 nM throughout. `CC(C)(C)c1ccc(C2(O)CCN(C3CCN(S(=O)(=O)c4ccccc4Cl)CC3)CC2)cc1`: the IC50 in test [1] and in test [2] was > 10000 nM each time. Take `Cc1ccc(S(=O)(=O)NCCCN2CCC(O)(c3ccc(Cl)cc3)CC2)cc1`: the IC50 came to 430 nM in test [1] and 120 nM in test [2]. As for `O=S(=O)(NCCCN1CCC(O)(c2ccc(Cl)cc2)CC1)c1ccccc1C(F)(F)F`, the IC50 in test [1] was 250 nM; in test [2], 50 nM.

Take `O=S(=O)(NCCCN1CCC(O)(c2ccc(Cl)cc2)CC1)c1ccccc1F`: the IC50 in test [1] was 580 nM; in test [2], 80 nM. The matching figures for `Cc1cccc(Cl)c1S(=O)(=O)N1CCC(N2CCC(O)(c3ccc(Cl)cc3)C2)CC1` (configuration not stated): > 30000 nM and > 10000 nM. In the case of `Cc1cccc(Cl)c1S(=O)(=O)N1CCC[C@@H](N2CCC(O)(c3ccc(Cl)cc3)CC2)C1`, the IC50 in test [1] was found to be 390 nM; in test [2] it was 270 nM.

As to `O=C(NCCCN1CCC(O)(c2ccc(Cl)cc2)CC1)c1ccc2ccccc2c1`, the IC50 was determined as 5830 nM in test [1] and 1650 nM in test [2]. The matching figures for `O=S(=O)(NCCCN1CCC(O)(c2ccc(Cl)cc2)CC1)c1cccs1`: 160 nM and 70 nM.

Regarding `O=S(=O)(NCCCN1CCC(O)(c2ccc(Cl)cc2)CC1)c1ccc2ccccc2c1`, the IC50 in test [1] turned out to be 1150 nM; in test [2], 520 nM. In the same order, the values of `O=S(=O)(NCCCN1CCC(O)(c2ccc(Cl)cc2)CC1)c1cccc(Cl)c1` are 380 nM and 100 nM. In the case of `O=S(=O)(NCCCN1CCC(O)(c2ccc(Cl)cc2)CC1)c1ccc(C(F)(F)F)cc1`, the IC50 in test [1] is 9400 nM; in test [2], 2200 nM. As for `O=S(=O)(c1ccccc1Cl)N1CCC(N2CCCC(O)(c3ccc(Cl)cc3)CC2)CC1` (configuration not stated), the IC50 came out at 400 nM in test [1] and 130 nM in test [2]. For the molecule `O=S(=O)(NCCCN1CCC(O)(c2ccc(Cl)cc2)CC1)c1ccccc1OC(F)(F)F`, the IC50 turned out to be 350 nM in test [1] and 190 nM in test [2]. In the same order, the values of `Cc1cccc(Cl)c1S(=O)(=O)N1CCC(C)(N2CCC(O)(c3ccc(Cl)cc3)CC2)CC1` are 3570 nM and 2260 nM. The matching figures for `O=S(=O)(NCCCN1CCC(O)(c2ccc(Cl)cc2)CC1)c1ccccc1-c1ccsc1`: 350 nM and 110 nM. In test [1], `N#CC1(c2ccc(Cl)cc2)CCN(CCCNS(=O)(=O)c2ccccc2Cl)CC1` yielded an IC50 of 600 nM. For the molecule `O=S(=O)(c1ccccc1Cl)N1CCC(N2CCC(O)(c3ccc(Cl)cc3)C2)CC1` (configuration not stated), the IC50 is > 30000 nM in test [1] and > 10000 nM in test [2]. For the molecule `O=S(=O)(c1ccccc1Cl)N1CCC(N2CCC(O)(c3ccc(Br)cc3)CC2)CC1`, the IC50 was found to be 440 nM in test [1] and 180 nM in test [2].

For `CC1(N2CCC(O)(c3ccc(Cl)cc3)CC2)CCN(S(=O)(=O)c2ccccc2Cl)CC1`, the IC50 worked out at 5150 nM in test [1] and 2260 nM in test [2]. Turning to `N#CC1(c2ccc(Cl)cc2)CCN(C2CCN(S(=O)(=O)c3ccccc3Cl)CC2)CC1`, in test [1], the IC50 was 1000 nM.

`O=S(=O)(NCCCN1CCC(O)(c2ccc(Cl)cc2)CC1)c1c(Cl)cccc1Cl`: the figures for the IC50 in test [1] and in test [2] were 80 nM and 30 nM, respectively. For the molecule `O=S(=O)(c1ccccc1Br)N1CCC[C@@H](N2CCC(O)(c3ccc(Cl)cc3)CC2)C1`, the IC50 in test [1] and in test [2] was 1400 nM in each case. Regarding `Cc1cccc(Cl)c1S(=O)(=O)N1CCC(N2CCC(O)(c3ccc(Cl)cc3)CC2)CC1`, the IC50 stood at 370 nM in test [1] and 430 nM in test [2]. The matching figures for `CC1CC(N2CCC(O)(c3ccc(Cl)cc3)CC2)CCN1S(=O)(=O)c1ccccc1Cl` (configuration not stated): 320 nM and 280 nM. In the same order, the values of `O=S(=O)(NCCCN1CCC(O)(c2ccc(Cl)cc2)CC1)c1ccc(Cl)c(Cl)c1` are 1850 nM and 2460 nM. In the same order, the values of `O=S(=O)(NCCCN1CCC(O)(c2ccc(Cl)cc2)CC1)c1ccccc1Br` are 140 nM and 170 nM. As for `O=S(=O)(c1ccc(Cl)c(Cl)c1Cl)N1CCC(N2CCC(O)(c3ccc(Cl)cc3)CC2)CC1`, the IC50 is 3600 nM in test [1] and 670 nM in test [2]. The matching figures for `O=S(=O)(NCCCN1CCC(O)(c2ccc(Cl)cc2)CC1)c1ccccc1Cl`: 110 nM and 40 nM.

The IC50 is the concentration that gives 50% inhibition.
